Measurements gathered from unrelated publications.
Each line is one published result; the experiments were not run side by side.
Read-out: metabolic stability
Species: human
Matrix: liver microsomes

`O=C(CCCO)N1N=C(c2c(-c3ccc(Cl)cc3)c3ccccc3[nH]c2=O)CC1c1ccc(Cl)cc1` (centres unmarked) gave a compound remaining of 31% (1 µM; 20 min; pH 7.4).
The compound remaining of `CS(=O)(=O)c1ccc(-c2cnc(N)c(-c3ccc(C(F)(F)F)nc3)c2)cc1` is reported as 92% (1 µM; 30 min).
For `Nc1nc(-c2ccc(NC(=O)Nc3cccc(-c4c[nH]c(N)n4)c3F)cc2F)c[nH]1`, the compound remaining was greater than 80% (5 µM; 1 h; pH 7.4).
`CC[C@H](NC(=O)[C@H](CS(=O)(=O)CC1CC1)N[C@@H](c1ccc(F)cc1)C(F)(F)F)C(=O)C(=O)NC1CC1` gave a compound remaining of 93% (1 h).
With `O=C(Nc1ccc(S(=O)(=O)N2CCC(Cl)CC2)cc1)c1ccc([N+](=O)[O-])o1` the compound remaining was 0.49% (1 µM; 1 h; pH 7.4).
For `Cc1cn(-c2ccc(-c3csc(Nc4c5c(nn4C)CCCC5)n3)cc2)cn1`, the compound remaining was 55% (1 µM; 30 min).
For `CC(C)NCC(O)COc1cccc2ccccc12` (centres unmarked), the compound remaining was 63% (1 µM; 30 min).
For `Nc1nc(-c2cccc(NC(=O)Nc3cccc(-c4c[nH]c(N)n4)c3)c2)c[nH]1`, the compound remaining was greater than 80% (5 µM; 1 h; pH 7.4).
